# Results collected from several papers.
# Lines come from different studies, so protocols differ.
# Target: Glycogen synthase kinase-3 alpha (GSK3A, Homo sapiens, UniProt P49840)
Compound,test,test system,setting,measurement,result
Cc1c[nH]c2nccc(Oc3c(F)cc(Nc4cc(Cl)nc(N)n4)cc3F)c12,"cell-free assay, competition with immobilised ligand",,0.1 µM,remaining binding,95%
Cc1sc(C(=O)NC2COC2)cc1-n1cc(NC(=O)Nc2c(F)cccc2Cl)cn1,"enzyme activity, inhibitor",,10 µM,remaining activity,128%
CS(=O)(=O)N1CCCC(NC(=O)[C@H](CCC2CCCCC2)NC(=O)c2ccc(CNC(=O)c3cnc4ccccn34)cc2)C1 (stereo partly shown),"cell-free assay, competition with immobilised ligand",,0.1 µM,remaining binding,100%
CC/C(=N\NC(=O)NCc1cccc(O)c1)c1ccc(O)c(C)c1O,"enzyme activity, inhibitor",,0.1 µM,inhibition,2.8%
O=S(=O)(Nc1cc(Sc2ncn[nH]2)c(O)c2ccccc12)c1ccc(-c2ccccc2)cc1,"enzyme activity, inhibitor",,1 µM,remaining activity,≥ 75%
COc1cc2ncnc(Nc3ccc(F)c(Cl)c3)c2cc1OCCCN1CCOCC1,cell-free assay,,0.5 µM,remaining signal,99.7%
CN([C@@H]1CCc2c(CC(=O)O)c3cc(S(C)(=O)=O)ccc3n2C1)S(=O)(=O)c1ccc(F)cc1,"cell-free assay, competition with immobilised ligand",,1 µM,remaining binding,100%
Cc1ccc(NC(=O)c2ccc(C)c(C(F)(F)F)c2)cc1C#Cc1nn(C2CCC(O)CC2)c2ncnc(N)c12 (stereo not shown),"cell-free assay, inhibitor",,10 µM,remaining signal,79%
CNC(=O)Nc1ccc2c(c1)CC[C@@]21OC(=O)N(CC(=O)N(Cc2ccc(F)cc2)[C@@H](C)C(F)(F)F)C1=O,"cell-free assay, competition with immobilised ligand",,1 µM,remaining binding,99%
Cc1ccc(NC(=O)c2ccc(CN3CCN(C)CC3)cc2)cc1Nc1nccc(-c2cccnc2)n1,"enzyme activity, inhibitor",,0.5 µM,activity vs control,100%
O=C(N[C@H]1CCCCC/C=C\C2C[C@@]2(C(=O)O)NC(=O)[C@@H]2C[C@@H](Oc3ccncc3)CN2C1=O)OC1CCCC1 (stereo partly shown),"cell-free assay, competition with immobilised ligand",,1 µM,remaining binding,100%
O=C(Nc1cnn(-c2csc(C(=O)NC3COC3)c2)c1)Nc1c(F)cccc1Cl,"enzyme activity, inhibitor",,5 µM,remaining activity,93.5%
CCCS(=O)(=O)Nc1ccc(F)c(C(=O)c2c[nH]c3ncc(-c4ccc(Cl)cc4)cc23)c1F,"enzyme activity, inhibitor",,1 µM,inhibition,< 10%
CCCCNc1ncc2c(-c3ccc(F)cc3)nn(C[C@H]3CC[C@H](N)CC3)c2n1,"target engagement in cells, inhibitor, chemoproteomics",,20 mM,inhibition,6%
Cc1cc(NC(=O)c2cccc3cc(-c4cccc5[nH]nc(N)c45)ccc23)ccc1F,"enzyme activity, inhibitor",,0.1 µM,activity vs control,121%
Cc1cc(-n2nc(Cc3cc(F)cc(C(F)(F)F)c3)nc2C)ccc1C(N)=O,"cell-free assay, competition with immobilised ligand",,1 µM,remaining binding,97%
CNc1cc(Oc2cc(C(=O)Nc3cc(N4CCN(C)CC4)cc(C(F)(F)F)c3)ccc2C)ncn1,"target engagement in cells, inhibitor, chemoproteomics",Huh-7,1 µM,inhibition,-23.9%
Cc1ccc(Nc2nccc(N(C)c3ccc4c(C)n(C)nc4c3)n2)cc1S(N)(=O)=O,"enzyme activity, inhibitor",,0.3 µM,inhibition,-12%
COc1cc2ncnc(Nc3ccc(Oc4ccccc4)cc3C)c2cc1OC,"enzyme activity, inhibitor",,1 µM,inhibition,4%
COc1cccc2c(NCc3ccccc3)nc(-n3c(N)nc4ccccc43)nc12,"target engagement in cells, inhibitor, chemoproteomics",,20 mM,inhibition,2%
CC(C)(C)c1nc(-c2cccc(NS(=O)(=O)c3c(F)cccc3F)c2F)c(-c2ccnc(N)n2)s1,"enzyme activity, inhibitor, radiometric",,1 µM,remaining activity,97%
C=CC(=O)Nc1cc(Nc2nccc(Nc3cc(Cl)c(F)cc3C(C)(C)O)n2)c(OC)cc1N1CC[C@@H](N(C)C)C1,"enzyme activity, inhibitor",,1 µM,inhibition,0%
Cn1cnc(Br)c1C1=CN(c2ncnc3[nH]cnc23)CCS1,"enzyme activity, inhibitor, radiometric",,50 nM,inhibition,14.8%
CCN(CC)CCNC(=O)c1c(C)[nH]c(/C=C2\C(=O)Nc3ccc(F)cc32)c1C,"enzyme activity, inhibitor",,10 µM,inhibition,36%
O=C(NCc1ncc(C(F)(F)F)cc1Cl)c1ccc2c(c1)C1(CCS(=O)(=O)CC1)[C@@H](C1CC1)N2S(=O)(=O)c1ccc(F)cc1,"cell-free assay, competition with immobilised ligand",,1 µM,remaining binding,100%
CCCOc1ccc(OC)c(F)c1C(=O)c1ccc(C(=O)N[C@@H]2CNC[C@H]2NC(=O)c2ccc3[nH]ncc3c2)cc1,"enzyme activity, inhibitor",,10 µM,remaining activity,89%
Nc1c(C(=O)NCc2ccc(C(=O)NCCCC3CCCCC3)cc2)cnn1-c1ccccc1,"cell-free assay, competition with immobilised ligand",,0.1 µM,remaining binding,100%
O=C1NC(=O)c2cc(Nc3ccc(F)cc3)c(Nc3ccc(F)cc3)cc21,"cell-free assay, inhibitor",,0.5 µM,remaining signal,88.2%
